Source: PubChem (Johns Hopkins Ion Channel Center)
In the library only some 3.7% were active in any assay of this set; here they are far more common.
KCNK3 block: human KCNK3 channel inhibition, primary screen. B-score at 10 µM. 0.84% of 340,000 active. AID 602410. CHO-KCNK3 thallium flux, FluxOR fluorescence; stronger effect = lower value. O14649;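 active = B-score under library mean minus 4 SD, starting fluorescence ratio at most library mean plus 5 SD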;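 note: more negative B-score means stronger inhibition of thallium flux through KCNK3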
Target sequence (O14649 whole entry, looked up): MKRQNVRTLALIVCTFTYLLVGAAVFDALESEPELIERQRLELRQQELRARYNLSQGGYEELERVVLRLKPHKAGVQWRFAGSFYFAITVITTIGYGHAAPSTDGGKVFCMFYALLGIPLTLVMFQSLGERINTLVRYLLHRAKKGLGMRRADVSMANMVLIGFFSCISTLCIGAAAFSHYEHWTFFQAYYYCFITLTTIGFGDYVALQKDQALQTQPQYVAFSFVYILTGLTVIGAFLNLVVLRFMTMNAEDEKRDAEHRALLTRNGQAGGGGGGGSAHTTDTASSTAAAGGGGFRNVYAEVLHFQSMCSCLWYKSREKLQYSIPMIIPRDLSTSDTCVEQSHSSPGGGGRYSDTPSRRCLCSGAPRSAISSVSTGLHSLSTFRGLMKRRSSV
KCNK9 inh: blocks the human KCNK9 two-pore domain potassium channel; Q9NPC2; HEK293 KCNK9, FluxOR thallium flux fluorescence; stronger effect = lower value; B-score at 10 µM; 1.2% of 310,000 active; AID 488922;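 active = ratio B-score over 3 SD below the library mean, with starting fluorescence within 5 SD of its mean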;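 note: negative B-score means less thallium flux so channel inhibition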
KCNQ1 pot: potentiates or activates the human KCNQ1 potassium channel | P51787 | CHO-K1 KCNQ1, thallium flux FluxOR fluorescence; stronger effect = higher value | B-score at 10 µM | 0.35% of 310,000 active;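 active = fluorescence ratio B-score, a plate-corrected score, at least three library SD, with initial intensity B-score within 5 SD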
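Medium – assay buffer, equal DMSO in all wells · Material – CHO-K1 cell line with stable KCNQ1 potassium channel expression · Signal – kinetic FluxOR thallium fluorescence, 10-s 1-Hz baseline, 110-s post-stimulus read · Compound – single concentration per compound, DMSO matched to controls · Schedule – 37 °C overnight plating, 90-min dark dye load, 20-min compound pretreatment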
KCNQ1 inh: human KCNQ1 channel inhibition. AID 2642. B-score at 10 µM. 1.3% of 310,000 active. CHO-K1 KCNQ1, FluxOR thallium flux fluorescence; stronger effect = higher value;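 active = compounds whose thallium flux B-score, printed positive for inhibition, exceeds three library SD while starting fluorescence stays within three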;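 note: channel opened by potassium depolarization with thallium stimulus after 20 min compound exposure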
hERG rescue: shields human hERG channel from block by proarrhythmic agents; Q12809; 0.51% of 310,000 active; CHO-hERG, FluxOR thallium flux, dofetilide IC70 present; activation (rescue from dofetilide block), less the hit threshold, % at 10 µM;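 active = activation above the mean of controls blocked by dofetilide plus 5 SD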;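 note: thallium influx through hERG after potassium depolarization seen as dye fluorescence rise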
Kir21 block: inhibitors of mouse Kir2.1 inward-rectifier potassium channel. HEK293-Kir2.1, FluxOR thallium flux fluorescence; stronger effect = lower value. B-score at 10 µM. 0.85% of 310,000 active. P35561;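 active = fluorescence ratio B-score at or below minus 3 SD of library scores, with starting-brightness B-score within 2 SD, cut at about -4.2 in these data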;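 note: channel flux triggered by added potassium and thallium sulfate stimulus; B-score of peak minus minimum fluorescence over baseline after thallium stimulus; more negative B-score means stronger Kir2.1 block with less thallium influx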
KCNK3 confirm: human KCNK3 channel inhibition, confirmation assay; CHO-KCNK3 thallium flux, FluxOR fluorescence; 0% buffer, 100% carvedilol maximal block; AID 651638; shares compounds with KCNK3 block; 99% of 2,400 active; ratio percent of control, % at 10 µM;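 active = ratio percent of control, averaged over triplicates, above buffer control mean plus 5 SD, cut at about 64% in these data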;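 note: ratio is the fluorescence rise from min to max over baseline after thallium stimulus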
KCNK3 uninduced: activity in cells without induced KCNK3 expression | shares compounds with KCNK3 block | non-induced KCNK3 parental cells, FluxOR thallium flux; stronger effect = lower value | thallium flux ratio (lower = more inhibition) at 10 µM | 40% of 2,400 active | AID 651747;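 active = thallium flux ratio, averaged over three wells, more than 5 SD below the buffer control mean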;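 note: host cells are CHO cells without KCNK3 induction; ratio is peak minus trough fluorescence over baseline then normalized to buffer controls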
Active calls of the source: *; i = inactive; . = no result given.

SMILES	KCNK3 block	KCNK9 inh	KCNQ1 pot	KCNQ1 inh	hERG rescue	Kir21 block	KCNK3 confirm	KCNK3 uninduced
O=C(CSc1n[nH]c(-c2cccs2)n1)NCCc1ccccc1	i	i	i	i	-9	-0.11	.	.
CCN(CC)C(=O)CSc1nc(OC)cc(=O)[nH]1	i	i	i	i	-6	-1	.	.
CN(C)S(=O)(=O)c1ccc(C(=O)NCc2ccco2)cc1	-9.2*	i	i	i	-4	0.51	72*	i
CCC(Oc1ccccc1)C(=O)NCCCN1CCOCC1 (stereo not drawn)	i	i	i	i	-5	-0.68	.	.
O=C(c1sc2cc(F)ccc2c1Cl)N1CCN(c2ccccc2)CC1	i	i	i	i	-12	1.5	.	.
CC1=CC(C)(C)N2C(=O)C3(C(C#N)=C(N)Oc4cc(O)ccc43)c3c(C)c(C)cc1c32 (stereo not drawn)	-8.9*	i	i	i	-16	0	81*	0.16*
COC(=O)c1cc(S(=O)(=O)NC2CCC(C)CC2)cn1C (stereo not drawn)	i	i	i	i	-3	1.2	.	.
O=C(CCC(=O)Nc1cccnc1)Nc1cccnc1	i	i	i	i	-5	1.1	.	.
CCc1ccc(NC(=O)N(CCCN2CCOCC2)C(C)c2cc3cccc(OC)c3o2)cc1 (stereo not drawn)	-8.8*	i	i	i	-13	-0.28	118*	i
Cc1cc(C(=O)Cn2nnc3ccccc3c2=O)c(C)n1Cc1cccs1	-9.1*	i	i	i	-2	0.79	111*	i
O=C(N/C=C/c1ccco1)Nc1cccc(Cl)c1	-9.3*	i	i	6*	-13	-1.1	94*	0.14*
Cc1ccc(-c2cc(C(=O)N/N=C/c3c(C)nn(-c4ccccc4)c3C)n[nH]2)s1	-9.1*	i	i	i	-15	1.4	130*	0.13*
COc1cc2c(cc1OC)C(c1ccccc1)N(C(=O)c1ccco1)CC2 (stereo not drawn)	-11*	i	i	i	-13	-0.86	97*	i
c1ccc(CNc2nc(N3CCN(Cc4ccccc4)CC3)nc3ccccc23)cc1	-10*	i	i	12*	-28	-0.12	113*	i
CCCN1Cc2cccc(C(=O)NCCc3cccc(C)c3)c2C1=O	-9.7*	i	i	i	-10	0.02	110*	0.15*
CN(C)CC[C@@H](c1ccc(Cl)cc1)c1ccccn1	i	i	i	i	-8	-2.8	.	.
N#Cc1c(-c2ccc(Cl)cc2)ccnc1N1CCOCC1	i	i	i	i	-17	0	.	.
Cc1[nH]n(-c2ccc(Cl)cc2)c(=O)c1C(=O)c1ccccc1	i	i	i	i	-8	0.97	.	.
O=C(Nc1ccccc1Oc1ccccc1)c1cccs1	i	i	i	i	-11	0.02	.	.
Cn1nc(C(C)(C)C)c([N+](=O)[O-])c1C(=O)Nc1ccccc1	i	i	i	i	-10	-0.05	.	.
CC(OC(=O)CCN=C1NS(=O)(=O)c2ccccc21)C(=O)N(C)C1CCCCC1 (stereo not drawn)	i	i	i	i	-13	1.2	.	.
CC(C(=O)N1CCN(Cc2ccc3c(c2)OCO3)CC1)n1cc([N+](=O)[O-])cn1 (stereo not drawn)	i	i	i	i	-8	1.1	.	.
Cc1cc(C)c(OCC(=O)Nc2ccccc2N2CCCCC2)c(C)c1	i	i	i	i	-10	0.85	.	.
COc1c(C(=O)Nc2ccc(Br)cn2)ccc2ccccc12	-11*	-7.2*	i	i	-2	1.2	97*	0.16*
N#Cc1nc(COc2ccc(Cl)cc2)oc1NCc1ccc2c(c1)OCO2	-11*	i	i	i	-9	0.57	138*	0.16*
SMILES	KCNK3 block	KCNK9 inh	KCNQ1 pot	KCNQ1 inh	hERG rescue	Kir21 block	KCNK3 confirm	KCNK3 uninduced
CN(C)CC/C=C1\c2ccccc2COc2ccccc21	i	i	i	i	-7	-0.01	.	.
COc1ccc(NC2=C(C(C)=O)C(c3ccc(OC)cc3)C(C(C)=O)C(C)(O)C2)cc1 (stereo not drawn)	-9.1*	i	i	i	-6	1.2	68*	i
NNC(=O)Cn1c(-c2nonc2N)nc2ccccc21	i	i	i	i	-12	0.13	.	.
COn1c(=O)c(-c2cccs2)[n+]([O-])c2ccccc21	-10*	i	i	i	-11	-4	87*	0.11*
COc1ccc(Cl)cc1NC(=O)CN(C)CC(=O)Nc1ccccc1C(F)(F)F	-9.1*	i	i	i	-21	0.2	102*	i
COc1cc(Cl)c(C)cc1NC(=O)CSc1ccccc1	-9.4*	i	i	i	-6	-2.2	113*	i
COc1ccc(Br)c(C(=O)Nc2ccc(F)cc2)c1	i	i	i	i	-1	-0.18	.	.
O=C1CCC(C(=O)OC(C(=O)c2c[nH]c3ccccc23)c2ccccc2)=NN1 (stereo not drawn)	i	-8.7*	i	i	-2	-0.75	111*	i
Cc1cc(C)c(S(=O)(=O)N2CCc3ccccc32)c(C)c1	-13*	i	i	6*	-11	0.01	115*	0.13*
Cc1ccc(/C=C2/C(=O)ON=C2c2ccccc2)o1	-10*	i	i	i	-11	-5.9*	122*	i
CC(C)n1cc(-c2ccc(Cl)cc2)cc(C#N)c1=O	-10*	i	i	i	0	3.1	107*	i
Cc1cc(=O)oc2cc(NC(=O)c3ccccc3OC(F)F)ccc12	-11*	i	i	i	-6	0.95	105*	i
CCCN1CCN(c2nc(-c3cccs3)nc3ccccc23)CC1	i	i	i	i	-6	-0.34	.	.
CC1CCN(CC(=O)Nc2ccc(C(=O)N3CCCCC3)cc2)CC1	i	i	i	i	-7	0.63	.	.
